This is an account of results in ChEMBL document CHEMBL3853340, “Dihydropyrimidinones and -thiones with improved activity against human polyomavirus family members” (Bioorg Med Chem Lett, 2016).

In general, GI50 refers to the concentration giving 50% growth inhibition. As usually defined, the CC50 is the concentration at which the toxic effect on the cells reaches its halfway point. In general, logD refers to lipophilicity at a set pH, counting ionised and neutral species. A lower logD goes with a more hydrophilic compound. Broadly, the EC50 is the concentration needed to bring the measured effect to its halfway point. For orientation: logP means a log measure of how a compound divides between an organic and an aqueous phase. A higher logP goes with higher lipophilicity.

In data set [1] the target is Large T antigen (Simian virus 40) (UniProt P03070). In words: Inhibition of ATPase activity of SV40 T antigen expressed in baculovirus at 10 uM by antibody affinity chromatography relative to control. To be noted: Betapolyomavirus macacae. The gist of the method: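 Purified T antigen ATPase activity measured with test agent at a final concentration of 10 μM. Activity was normalized to reactions with no compound but an equal amount of DMSO. Values are the means of three independent experiments.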

For data set [2], the species on record is Homo sapiens. The data set is described as follows: Inhibition of human Hsp70 expressed in Escherichia coli BL21(DE3) assessed as suppression of ATPase activity at 100 uM after 60 mins by TLC based steady state ATPase assay relative to control. The gist of the method: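 Hsp70 ATPase activity measured without cochaperone. Activity was normalized to reactions with no compound but an equal amount of DMSO. Values are the means of three independent experiments.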

Data set [3] can be described thus: Cytotoxicity against human MCF7 cells assessed as cell growth inhibition after 48 hrs by cell titer-glo assay. It counts as toxicity, cell-based. An outline of the steps: (§1)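 Growth of MCF7 breast cancer cells and RMS13 rhabdomyosarcoma cells measured in the presence of compound. Values are the means ± SD of 2 independent experiments, each run in triplicate.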

Data set [4] concerns Homo sapiens. In words: Inhibition of human Hsp70 expressed in Escherichia coli BL21(DE3) assessed as suppression of Hdj2-activated ATPase activity at 100 uM dosed 15 mins after Hsp70 and Hdj2 pre-incubation and measured after 60 mins by TLC based steady state ATPase assay relative to control. It counts as […]. An outline of the steps:
(§2)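 Hsp70 ATPase activity measured with Hdj2 (Hsp40) at a 1:0.5 Hsp70:Hsp40 molar ratio. Activity was normalized to DMSO-matched reactions lacking compound. Values are the means of three independent experiments.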

Data set [5] in a line: Cytotoxicity against human RMS13 cells assessed as cell growth inhibition after 24 hrs by cell titer-glo assay. The data set is classed as toxicity, cell-based. An outline of the steps:
as §1
Background: ATP-based viability assays read luminescence as a measure of living cells.

A short description of data set [6]: Cytotoxicity against JC polyomavirus MAD-4 infected grivet COS7 cells assessed as reduction in cell viability after 7 days by cell titer-glo assay. The data set is classed as toxicity, cell-based. The following applies: chlorocebus aethiops, cos-7, 168 h. An outline of the steps: (§3)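 JC virus replication and viability measured in COS7 green monkey kidney cells. EC50 is the concentration giving 50% activity. CC50 is the concentration killing 50% of viable cells. Values come from two independent experiments.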

Data set [7] is described as follows: Cytotoxicity against BK polyomavirus Gardner infected-human HFF cells assessed as reduction in cell viability after 7 days by cell titer-glo assay. It counts as toxicity, cell-based. The following applies: for CC50: hff, 168 h; for CC50 at 168 h: HFF cells infected with BK polyomavirus Gardner. An outline of the steps:
(§4)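 BK virus replication and viability measured in human foreskin fibroblasts. EC50 is the concentration giving 50% activity. CC50 is the concentration killing 50% of viable cells. Values come from two independent experiments.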

Data set [8] can be described thus: Distribution coefficient, logD of the compound. To be noted: octanol/water. It counts as physicochemical.
Another data set has as its system JC polyomavirus. The data set is described as follows: Antiviral activity against JC polyomavirus MAD-4 infected in grivet COS7 cells assessed as reduction in DNA copy number after 7 days by PCR analysis. It counts as functional, cell-based. The following applies: MAD-4, COS-7, 168 h. The gist of the method: as §3
Data set [9] is described as follows: Specificity index, ratio of CC50 for grivet COS7 cells to EC50 for JC polyomavirus MAD-4 infected in grivet COS7 cells. Also noted: species or system COS-7.
The test system of another data set is BK polyomavirus. In words: Antiviral activity against BK polyomavirus Gardner infected in human HFF cells assessed as reduction in DNA copy number after 7 days by PCR analysis. To be noted: Betapolyomavirus hominis, 168 h. The data set is classed as functional, cell-based. An outline of the steps: as §4
Data set [10] in a line: Partition coefficient, logP of the compound. The data set is classed as physicochemical. The following applies: octanol/water.
Data set [11] concerns Homo sapiens. In words: Activation of human Hsp70 expressed in Escherichia coli BL21(DE3) assessed as stimulation of Hdj2-activated ATPase activity at 100 uM dosed 15 mins after Hsp70 and Hdj2 pre-incubation and measured after 60 mins by TLC based steady state ATPase assay relative to control. It counts as […]. An outline of the steps: as §2

Bounds are passed on as bounds.

Large T antigen (Simian virus 40), sequence (P03070 whole entry): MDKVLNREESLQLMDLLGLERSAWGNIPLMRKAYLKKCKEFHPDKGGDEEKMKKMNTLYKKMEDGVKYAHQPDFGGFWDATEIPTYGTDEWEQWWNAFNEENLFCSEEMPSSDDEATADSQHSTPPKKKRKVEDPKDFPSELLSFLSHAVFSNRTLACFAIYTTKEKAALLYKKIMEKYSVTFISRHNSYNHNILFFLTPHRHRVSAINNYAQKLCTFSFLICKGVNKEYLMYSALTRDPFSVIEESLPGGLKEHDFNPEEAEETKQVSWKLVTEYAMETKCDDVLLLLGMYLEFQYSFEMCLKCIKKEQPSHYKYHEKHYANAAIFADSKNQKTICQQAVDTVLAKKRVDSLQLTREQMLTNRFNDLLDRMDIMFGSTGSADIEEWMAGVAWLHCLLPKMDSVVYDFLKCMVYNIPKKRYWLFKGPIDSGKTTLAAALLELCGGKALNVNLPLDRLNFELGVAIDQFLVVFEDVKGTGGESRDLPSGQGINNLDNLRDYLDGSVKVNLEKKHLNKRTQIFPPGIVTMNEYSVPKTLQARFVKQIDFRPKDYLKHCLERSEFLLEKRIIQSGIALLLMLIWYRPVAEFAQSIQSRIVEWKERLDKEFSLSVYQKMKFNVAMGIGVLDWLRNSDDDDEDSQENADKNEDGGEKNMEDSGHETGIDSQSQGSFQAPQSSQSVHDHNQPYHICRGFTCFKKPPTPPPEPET

Turning to `CC1=C(C(=O)OCc2ccccc2)C(c2ccc(-c3ccccc3C)cc2)NC(=O)N1CCCCCc1nnn[nH]1` (stereo not given), the fold change (FC) in data set [1] turned out to be 2.1; in the data set filed under Homo sapiens [2], 1.4; in the data set with Homo sapiens [4] it was 3. For the same compound, the GI50 at 48 h in data set [3] was 72 µM. The GI50 at 24 h in data set [5] stood at 100 µM.

Turning to `CC1=C(C(=O)OCc2ccccc2)C(c2ccc(-c3ccccc3)cc2)N(Cc2ccc(-c3nnn[nH]3)cc2)C(=O)N1` (stereo not given), the fold change (FC) in data set [1] was determined as 2.3; in the data set listed under Homo sapiens [2], 1.2; with Homo sapiens [4], 5.

For `CC1=C(C(=O)OCc2ccccc2)C(c2ccc(-c3ccccc3)cc2)N(Cc2ccc(-c3nnn[nH]3)cc2)C(=S)N1` (stereo not given), the figures for the fold change (FC) (in data set [1]; in the data set listed under Homo sapiens [2]; with Homo sapiens [4]) were 4.5, 1.7 and 5.3, respectively. In addition, the CC50 in data set [6] was 18 µM; in data set [7], 17 µM. In data set [8], the logD was 4.8. Besides, the results for the EC50 in the data set with JC polyomavirus and with BK polyomavirus were 0.75 µM and 1.8 µM, respectively. For the same compound, in data set [9], the “Ratio CC50/EC50” value was found to be 23. Besides, in [3], the GI50 at 48 h was 110 µM. Further, the GI50 at 24 h in [5] was found to be 72 µM. Also, the logP in [10] is 6.4.

Turning to `CC1=C(C(=O)OCc2ccccc2)C(c2ccc(-c3ccccc3C)cc2)N(Cc2ccc(-c3nnn[nH]3)cc2)C(=S)N1` (stereo not given), the fold change (FC) in data set [1] turned out to be 7.5; in the data set listed under Homo sapiens [2] it was 1.3; in the data set on Homo sapiens [4], 4.8. Moreover, in data set [5], the GI50 at 24 h is 62 µM.

As for `CC1=C(C(=O)OCc2ccccc2)C(c2ccc(-c3ccccc3)cc2)NC(=S)N1Cc1ccc(-c2nnn[nH]2)cc1` (stereo not given), the values for the fold change (FC) (in data set [1]; in the data set filed under Homo sapiens [2]; with Homo sapiens [4]) were 5.5, 1.4 and 4.5, respectively. Also, the GI50 at 48 h in [3] was found to be 140 µM. The GI50 at 24 h in data set [5] amounted to 87 µM.

For `CC1=C(C(=O)OCc2ccccc2)C(c2ccc(-c3ccccc3C)cc2)NC(=S)N1CCCCCc1nnn[nH]1` (stereo not given), the fold change (FC) in data set [1] was determined as 4.7; in the data set with Homo sapiens [4], 2.5. Moreover, the GI50 at 24 h in data set [5] is 100 µM.

For `CC1=C(C(=O)OCc2ccccc2)C(c2ccc(-c3ccccc3)cc2)NC(=O)N1CCCCCC(=O)O` (stereo not given), the fold change (FC) (in [1]; in the data set with Homo sapiens [11]) was 1.5 each time. In data set [5], the GI50 at 24 h turned out to be 120 µM.

On to `CC1=C(C(=O)OCc2ccccc2)C(c2ccc(-c3ccccc3)cc2)NC(=O)N1Cc1ccc(-c2nnn[nH]2)cc1` (stereo not given), for which the values for the fold change (FC) (in data set [1]; in the data set with Homo sapiens [4]) were 2 and 5, respectively. Moreover, the GI50 at 48 h in [3] is 160 µM. Further, in data set [5], the GI50 at 24 h worked out at 96 µM.

For the compound `CC1=C(C(=O)OCc2ccccc2)C(c2ccc(-c3ccccc3)cc2)N(CCCCCC(=O)O)C(=S)N1` (stereo not given), the fold change (FC) in data set [1] was found to be 1.6. For the same compound, the GI50 at 24 h in [5] is 110 µM.

Take `CCCCCCN(C(=O)CCCCCN1C(=O)NC(c2ccc(-c3ccccc3)cc2)C(C(=O)OCc2ccccc2)=C1C)C(C(=O)NCCCC)c1ccc(OCC(=O)OC)c(C(=O)OC)c1` (stereo not given): the GI50 at 48 h in data set [3] was determined as 6 µM. In data set [5], the GI50 at 24 h was 13 µM.

For `Nc1ccn(C[C@@H](CO)OCP(=O)(O)O)c(=O)n1.O.O` [CIDOFOVIR], the CC50 in data set [6] came to 49 µM. Further, in [7], the CC50 at 168 h was over 100 µM. Further, the EC50 came out at 2 µM in the data set with JC polyomavirus and 1.1 µM in the data set on BK polyomavirus. In addition, the “Ratio CC50/EC50” value in [9] worked out at 24.

Consider `CC1=C(C(=O)OCc2ccccc2)C(c2ccc(-c3ccccc3)cc2)NC(=S)N1CCCCCc1nnn[nH]1` (stereo not given), for which the fold change (FC) in [1] is 2.1; with Homo sapiens [4] it was 1.7. Also, the GI50 at 24 h in data set [5] stood at 110 µM.

As to `CC1=C(C(=O)OCc2ccccc2)C(c2ccc(-c3ccccc3C)cc2)NC(=S)N1Cc1ccc(-c2nnn[nH]2)cc1` (stereo not given), the fold change (FC) in [1] is 7.7; in the data set on Homo sapiens [4], 3.7. In addition, the GI50 at 48 h in data set [3] came to 160 µM. Also, the GI50 at 24 h in [5] was 68 µM.

Turning to `CC1=C(C(=O)OCc2ccccc2)C(c2ccc(-c3ccccc3C)cc2)NC(=O)N1Cc1ccc(-c2nnn[nH]2)cc1` (stereo not given), the CC50 was determined as 21 µM in data set [6] and 20 µM in data set [7]. Moreover, the EC50 in the data set with JC polyomavirus came out at 4.2 µM; with BK polyomavirus, 1.7 µM. The GI50 at 48 h in data set [3] is 140 µM. The GI50 at 24 h in data set [5] worked out at 73 µM.

In the case of `CC1=C(C(=O)OCc2ccccc2)C(c2ccc(-c3ccccc3)cc2)NC(=O)N1CCCCCc1nnn[nH]1` (stereo not given), the fold change (FC) was 1.4 in data set [1], 1.2 in the data set filed under Homo sapiens [2] and 1.3 in the data set on Homo sapiens [4]. The CC50 in data set [6] turned out to be 24 µM. Also, the CC50 at 168 h in [7] is over 67 µM. In addition, the results for the EC50 in the data set with JC polyomavirus and in the data set on BK polyomavirus were 3.5 µM and 3.9 µM, respectively.

Compound `CC1=C(C(=O)OCc2ccccc2)C(c2ccc(-c3ccccc3)cc2)NC(=S)N1CCCCCC(=O)O` (stereo not given) displayed a fold change (FC) in data set [1] of 1.5. Moreover, the GI50 at 24 h in [5] is 100 µM.
